Blank lines part the entries; values can stand above or below the compound they belong to.
Tests used:
ABCG2 = target: T1, ABCG2 (Homo sapiens, UniProt Q9UNQ0); assay: siRNA depletion of ABCG2 followed by THZ1 treatment; assay type: cell-based; details: ABCG2 depletion sensitized resistant cells; H157 cells, THZ1 50nM, 72 hrs
T1 sequence (Q9UNQ0 1-655): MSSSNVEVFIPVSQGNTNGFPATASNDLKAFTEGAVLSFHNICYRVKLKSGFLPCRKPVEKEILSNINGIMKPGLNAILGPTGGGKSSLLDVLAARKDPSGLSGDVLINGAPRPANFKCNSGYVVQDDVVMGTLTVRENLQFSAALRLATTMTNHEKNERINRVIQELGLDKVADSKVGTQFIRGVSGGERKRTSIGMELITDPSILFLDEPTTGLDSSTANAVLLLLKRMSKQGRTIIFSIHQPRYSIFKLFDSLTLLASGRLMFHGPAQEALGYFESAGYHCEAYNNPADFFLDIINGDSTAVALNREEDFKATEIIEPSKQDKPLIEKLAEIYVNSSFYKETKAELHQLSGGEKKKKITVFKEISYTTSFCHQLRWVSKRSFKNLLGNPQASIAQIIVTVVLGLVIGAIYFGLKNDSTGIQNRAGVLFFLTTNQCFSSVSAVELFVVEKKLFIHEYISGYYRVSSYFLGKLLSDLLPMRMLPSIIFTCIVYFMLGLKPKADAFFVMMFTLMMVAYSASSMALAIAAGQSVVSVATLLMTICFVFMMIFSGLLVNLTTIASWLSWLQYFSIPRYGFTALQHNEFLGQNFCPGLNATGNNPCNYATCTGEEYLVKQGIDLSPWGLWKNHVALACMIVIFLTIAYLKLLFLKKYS

NSCLC cell line panel = assay: Cell viability dose response in NSCLC cell line panel; assay type: cell-based, human
Outline: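 Viability read after 72 hrs of exposure to test compound at 5 µM, either alone or with HET-0016 at 100 nM. DMSO-treated cells serve as control.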

[1] = no reference given; cited from earlier work
[2] = test system: FK-506 binding protein family members (FKBP) 1A, 2, 3,4, and 5; assay: Arrayed affinity-selection/mass spectrometry binding assay, control compound; parameters: species or system human; details: control for the binder selection pipeline; FKBP1A highest signal

Compound: CN(C)C/C=C/C(=O)Nc1ccc(C(=O)Nc2cccc(Nc3ncc(Cl)c(-c4c[nH]c5ccccc45)n3)c2)cc1 [THZ1]
efflux transporter substrate status (ABCG2): ABCG2 substrate

Compound: CC(C)Oc1ccc(C(=O)N[C@H](CNC(=O)CN(C)C)Cc2ccc(-c3cn4cccc([C@H](C)O)c4n3)cc2)cc1Cl [SW208097]
sensitivity (ED50) (NSCLC cell line panel; cell lines with co-occuring mutations in TP53 and KEAP1): low nanomolar | pharmacokinetics in humans [1]: dose proportional pharmacokinetics

Compound: CCCCc1ccc(N=CNO)c(C)c1 [HET0016]
effect on SW001286 toxicity (NSCLC cell line panel; SW001286 5µM plus HET-0016 100nM, 72 hrs, two sensitive cell lines): rescued

LC/MS binding signal [2]: strongest signal
Compound: C=CC[C@@H]1/C=C(\C)C[C@H](C)C[C@H](OC)[C@H]2O[C@@](O)(C(=O)C(=O)N3CCCC[C@H]3C(=O)O[C@H](/C(C)=C/[C@@H]3CC[C@@H](O)[C@H](OC)C3)[C@H](C)[C@@H](O)CC1=O)[C@H](C)C[C@@H]2OC [FK-506]

— paper PMC5935540 (Cell, 2018)
